Experimental data reported in ChEMBL document CHEMBL1150854, “New prenylated bi- and tricyclic phloroglucinol derivatives from Hypericum papuanum” (J Nat Prod, 2001).
≈ marks a conversion by molar mass, not a printed value. Calls of active or inactive are those of the source. The calls are words filed in the database; no cut-off is given here.

Key:
[1] = test system: Staphylococcus epidermidis; test: Antibacterial activity against Staphylococcus epidermidis ATCC 12228 by doubling dilution method; type: functional
Procedure, shortened: (§1)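 Doubling (twofold) broth dilution of pure compounds, modified from an earlier published procedure. Gram-positive strains: B. cereus ATCC 10702, S. epidermidis ATCC 12228, M. luteus ATCC 9341. Read-out is MIC in μg/mL. Chloramphenicol served as positive control.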

KB = test: Cytotoxicity against human KB cells; type: functional, cell-based
Procedure, shortened: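 KB cells (ATCC CCL 17, human nasopharyngeal carcinoma), run by the method of earlier published work. Each test done at least in triplicate. Value given as IC50 in μg/mL. Podophyllotoxin served as positive control.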

Bacillus cereus = test: Antibacterial activity against Bacillus cereus ATCC 10702 by doubling dilution method; type: functional; procedure, shortened: as §1
Micrococcus luteus = test: Antibacterial activity against Micrococcus luteus ATCC 9341 by doubling dilution method; type: functional; procedure, shortened: as §1
[2] = Homo sapiens, KB, read-out: IC50
[3] = Bacillus cereus, ATCC 10702, read-out: MIC
[4] = Staphylococcus epidermidis, ATCC 12228, read-out: MIC

CC(C)=CCC1(C)C(=O)C(C(=O)C(C)C)=C(O)C2=C1OC(C)(C)C=C2 (stereo in doubt; 7a) was tested, and the Activity [1] was “inactive”.

With CC(C)=CC[C@@H]1C[C@]2(C)C(=O)[C@@](C(=O)C(C)C)(C(=O)C3=C2OC(C)(C)C=C3)C1(C)C [PAPUAFORIN A] the IC50 (KB; [2]) was 7.5 µg/mL (≈ 18.2 µM), the MIC (Bacillus cereus; [3]) was 64 µg/mL (≈ 155 µM) and the Activity [1] was “inactive”.

For CCC(C)C(=O)[C@]12C(=O)C3=C(OC(C)(C)C=C3)[C@](C)(C[C@@H](CC=C(C)C)[C@]1(C)CCC=C(C)C)C2=O (stereo partly specified) [PAPUAFORIN D], the IC50 (KB; [2]) was 6.6 µg/mL (≈ 13.3 µM), the MIC (Bacillus cereus; [3]) was 128 µg/mL (≈ 259 µM) and the Activity [1] was “inactive”.

In the case of CC(C)=CCC[C@@]1(C)[C@H](CC=C(C)C)C[C@]2(C)C(=O)[C@@]1(C(=O)C(C)C)C(=O)C1=C2OC(C)(C)C=C1 [PAPUAFORIN E], the IC50 (KB; [2]) is reported as 5.6 µg/mL (≈ 11.6 µM), the MIC (Bacillus cereus; [3]) is reported as 64 µg/mL (≈ 133 µM) and the MIC [1, 4] is reported as 32 µg/mL (≈ 66.6 µM).

In the case of CCC(=O)C1=C(O)C2=C(OC(C)(C)C=C2)C(C)(CC=C(C)C)C1=O (stereo in doubt; 6a) [HYPERGUINONE A], the MIC (Bacillus cereus; [3]) is reported as 32 µg/mL (≈ 96.8 µM) and the MIC [1, 4] is reported as 32 µg/mL (≈ 96.8 µM).

With CC(C)=CCC1(C)C(=O)C(C(=O)C(C)C)=C(O)C2=C1OC(C)(C)C=C2 (stereo in doubt; 7a) [HYPERGUINONE B] the IC50 (KB; [2]) was 13 µg/mL (≈ 37.7 µM) and the MIC (Bacillus cereus; [3]) was 32 µg/mL (≈ 92.9 µM).

CCC(=O)C1=C(O)C2=C(OC(C)(C)C=C2)C(C)(CC=C(C)C)C1=O (stereo in doubt; 6) [HYPERGUINONE A] gave an MIC (Bacillus cereus) of 32 µg/mL (≈ 96.8 µM) and an MIC [1] of 32 µg/mL (≈ 96.8 µM).

CC(C)=CCC1(C)C(=O)C(C(=O)C(C)C)=C(O)C2=C1OC(C)(C)C=C2 (stereo in doubt; 7) was tested, and the Activity [1] was “inactive”.

COc1cc([C@@H]2c3cc4c(cc3[C@H](O)[C@H]3COC(=O)[C@H]23)OCO4)cc(OC)c1OC [PODOFILOX] gave an IC50 (KB; [2]) of 0.006 µg/mL (≈ 0.0145 µM).

With CC(C)=CC[C@@H]1C[C@@]2(C)C(=O)[C@](CC=C(C)C)(C(=O)C(C(=O)C(C)C)=C2O)C1(C)C (stereo in doubt; 8) the IC50 (KB; kb) was 3.2 µg/mL (≈ 7.72 µM), the MIC (Bacillus cereus; [3]) was 8 µg/mL (≈ 19.3 µM) and the MIC [1, 4] was 8 µg/mL (≈ 19.3 µM). For the same compound, the MIC (Micrococcus luteus) was 16 µg/mL (≈ 38.6 µM).

In the case of CC(C)=CCC1(C)C(=O)C(C(=O)C(C)C)=C(O)C2=C1OC(C)(C)C=C2 (stereo in doubt; 7) [HYPERGUINONE B], the IC50 (KB; kb) is reported as 13 µg/mL (≈ 37.7 µM) and the MIC (Bacillus cereus) is reported as 32 µg/mL (≈ 92.9 µM).

For O=C(N[C@H](CO)[C@H](O)c1ccc([N+](=O)[O-])cc1)C(Cl)Cl [CHLORAMPHENICOL], the MIC (Bacillus cereus; [3]) was 2 µg/mL (≈ 6.19 µM), the MIC [1, 4] was 4 µg/mL (≈ 12.4 µM) and the MIC (Micrococcus luteus) was 2 µg/mL (≈ 6.19 µM).

For CCC(C)C(=O)[C@]12C(=O)C3=C(OC(C)(C)C=C3)[C@](C)(C[C@@H](CC=C(C)C)C1(C)C)C2=O (stereo partly specified) [PAPUAFORIN C], the IC50 (KB; [2]) was 4.9 µg/mL (≈ 11.5 µM), the MIC (Bacillus cereus; [3]) was 64 µg/mL (≈ 150 µM) and the Activity [1] was “inactive”. It also gave an MIC (Micrococcus luteus) of 32 µg/mL (≈ 75 µM).
